Assay results reported in ChEMBL document CHEMBL2146380, “Uncoupling and antioxidant effects of ursolic acid in isolated rat heart mitochondria” (J Nat Prod, 2011).
In brackets after ≈: the same amount, converted by molar mass. Activity calls are given as the source filed them. The rule behind the calls is not given here.

Tests used:
Format in all cases: functional
Rattus norvegicus [1] = species: Rattus norvegicus; test: Effect on mitochondrial respiratory chain in rat heart mitochondria assessed as stimulation of state 2 respiration rate 449 ng/mL
Rattus norvegicus [2] = species: Rattus norvegicus; test: Effect on mitochondrial respiratory chain in Wistar rat heart mitochondria assessed as ratio of respiratory rate in presence of ADP and cytochrome c to respiratory rate in presence of ADP using palmitoyl-L-carnitine and malate as substrate (reference value: 1.3+/-0.1)
Summary of the method: (§1)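 Isolated male Wistar rat heart mitochondria at 0.5 mg protein/mL. O2 uptake was recorded by Clark electrode at 37 C in pH 7.1 imidazole/taurine/MES medium (3 mM KH2PO4, 0.1 μM free Ca2+). Substrates were 6 mM pyruvate + 6 mM malate, 12 mM succinate + 2 mM amytal, or 9 μM palmitoyl-L-carnitine + 0.24 mM malate. Sequence: State 2 (V0), then 1 mM ADP (State 3), then 32 μM cytochrome c. RCI = VADP/V0. Rates in nmol O/min/mg; n = 3–4.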

Rattus norvegicus [3] = species: Rattus norvegicus; test: Effect on mitochondrial respiratory chain in Wistar rat heart mitochondria assessed as increase in state 2 respiratory rate per mg protein using succinate and amytal sodium as substrate at 5 ng/mL; summary of the method: as §1
Rattus norvegicus [4] = species: Rattus norvegicus; test: Effect on mitochondrial respiratory chain in Wistar rat heart mitochondria assessed as ratio of respiratory rate in presence of ADP and cytochrome c to respiratory rate in presence of ADP using succinate and amytal sodium as substrate (reference value: 1.8+/- 0.1); summary of the method: as §1
Rattus norvegicus [5] = species: Rattus norvegicus; test: Effect on mitochondrial respiratory chain in Wistar rat heart mitochondria assessed as complex-1 dependent state 2 respiratory rate per mg protein using pyruvate and malate as substrate at 1.6 ng/mL; summary of the method: as §1
Rattus norvegicus [6] = species: Rattus norvegicus; test: Effect on mitochondrial respiratory chain in Wistar rat heart mitochondria assessed as respiratory rate per mg protein using palmitoyl-L-carnitine and malate as substrate in presence of ADP (reference value: 436+/-54 nmol/min); summary of the method: as §1
Rattus norvegicus [7] = species: Rattus norvegicus; test: Effect on mitochondrial respiratory chain in Wistar rat heart mitochondria assessed as state 2 respiratory rate per mg protein using succinate and amytal sodium as substrate at 5 ng/mL; summary of the method: as §1
Rattus norvegicus [8] = species: Rattus norvegicus; test: Effect on mitochondrial respiratory chain in Wistar rat heart mitochondria assessed as respiratory rate per mg protein using pyruvate and malate as substrate (reference value: 52 +/- 7 nmol/min); summary of the method: as §1
Rattus norvegicus [9] = species: Rattus norvegicus; test: Effect on mitochondrial respiratory chain in rat heart mitochondria assessed as stimulation of state 2 respiration rate 26 ng/mL
Rattus norvegicus [10] = species: Rattus norvegicus; test: Effect on mitochondrial respiratory chain in rat heart mitochondria assessed as stimulation of state 2 respiration rate 12.6 ng/mL
Rattus norvegicus [11] = species: Rattus norvegicus; test: Effect on mitochondrial respiratory chain in Wistar rat heart mitochondria assessed as decrease in respiratory control index at 50 to 200 ng/mL; design: scale not given: the % may be the effect or the level left; summary of the method: as §1
Rattus norvegicus [12] = species: Rattus norvegicus; test: Effect on basal respiration rate in Wistar rat heart mitochondrial respiratory chain using pyruvate and malate as substrate at 0.4 to 1.2 ng/mL; details: Mitochondria
Summary of the method: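 Clark-type electrode oxygen uptake at 37 C, pH 7.1 imidazole/taurine/MES medium with 3 mM KH2PO4, 0.1 μM free Ca2+. Substrates 6 mM pyruvate + 6 mM malate; compound at 0.4, 0.8, 1.2 ng/mL; State 2 (V0) rate registered, nmol O/min/mg protein.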

Rattus norvegicus [13] = species: Rattus norvegicus; test: Effect on mitochondrial respiratory chain in Wistar rat heart mitochondria assessed as respiratory control index using pyruvate and malate as substrate (reference value: 8.0+/-1.2); summary of the method: as §1
Rattus norvegicus [14] = species: Rattus norvegicus; test: Effect on mitochondrial respiratory chain in rat heart mitochondria assessed as stimulation of state 2 respiration rate 7 ng/mL
Rattus norvegicus [15] = species: Rattus norvegicus; test: Effect on mitochondrial respiratory chain in Wistar rat heart mitochondria assessed as state 2 respiratory rate using palmitoyl-L-carnitine and malate as substrate at 5 ng/mL; summary of the method: as §1
Rattus norvegicus [16] = species: Rattus norvegicus; test: Effect on mitochondrial respiratory chain in Wistar rat heart mitochondria assessed as increase in complex-1 dependent state 2 respiratory rate per mg protein using pyruvate and malate as substrate at 5 ng/mL; summary of the method: as §1
Rattus norvegicus [17] = species: Rattus norvegicus; test: Effect on mitochondrial respiratory chain in Wistar rat heart mitochondria assessed as respiratory rate per mg protein using palmitoyl-L-carnitine and malate as substrate (reference value: 85+/-4 nmol/min); summary of the method: as §1
Rattus norvegicus [18] = species: Rattus norvegicus; test: Effect on mitochondrial respiratory chain in Wistar rat heart mitochondria assessed as complex-1 dependent state 2 respiratory rate per mg protein using pyruvate and malate as substrate at 5 ng/mL; summary of the method: as §1
Rattus norvegicus [19] = species: Rattus norvegicus; test: Effect on mitochondrial respiratory chain in Wistar rat heart mitochondria assessed as respiratory rate per mg protein using pyruvate and malate as substrate in presence of ADP (reference value: 389+/-40 nmol/min); summary of the method: as §1
Rattus norvegicus [20] = species: Rattus norvegicus; test: Antioxidant activity in Wistar rat heart mitochondria assessed as reduction in H2O2 production at 1.6 ng/mL by Amplex red based fluorimetric analysis; design: scale not given: the % may be the effect or the level left
Summary of the method: (§2)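 Male Wistar rat heart mitochondria (0.25 mg/mL) incubated 7 min at 37 C in respiration medium with 6 mM each pyruvate and malate plus 16 ng/mL antimycin A. CCCP (1 μM) was the uncoupler reference. Then 5 μM Amplex Red and 2 U/mL horseradish peroxidase were added; fluorescence at ex 544/em 590 nm, calibrated with known H2O2; n = 3.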

Rattus norvegicus [21] = species: Rattus norvegicus; test: Effect on mitochondrial respiratory chain in Wistar rat heart mitochondria assessed as state 2 respiratory rate per mg protein using succinate and amytal sodium as substrate at 1.6 ng/mL; summary of the method: as §1
Rattus norvegicus [22] = species: Rattus norvegicus; test: Effect on mitochondrial respiratory chain in rat heart mitochondria assessed as stimulation of state 2 respiration rate 293 ng/mL
Rattus norvegicus [23] = species: Rattus norvegicus; test: Effect on mitochondrial respiratory chain in Wistar rat heart mitochondria assessed as increase in complex-1 dependent state 2 respiratory rate per mg protein using pyruvate and malate as substrate at 1.6 ng/mL; summary of the method: as §1
Rattus norvegicus [24] = species: Rattus norvegicus; test: Effect on mitochondrial respiratory chain in Wistar rat heart mitochondria assessed as respiratory control index using succinate and amytal sodium as substrate (reference value: 2.5+/- 0.1); summary of the method: as §1
Rattus norvegicus [25] = species: Rattus norvegicus; test: Effect on mitochondrial respiratory chain in Wistar rat heart mitochondria assessed as increase in state 3 respiration rate using pyruvate and malate as substrate in presence ADP at 50 to 200 ng/mL; summary of the method: as §1
Rattus norvegicus [26] = species: Rattus norvegicus; test: Effect on mitochondrial respiratory chain in Wistar rat heart mitochondria assessed as increase in state 2 respiratory rate using palmitoyl-L-carnitine and malate as substrate at 1.6 ng/mL; summary of the method: as §1
Rattus norvegicus [27] = species: Rattus norvegicus; test: Effect on mitochondrial respiratory chain in Wistar rat heart mitochondria assessed as respiratory rate per mg protein using succinate and amytal sodium as substrate (reference value: 238+/-39 nmol/min); summary of the method: as §1
Rattus norvegicus [28] = species: Rattus norvegicus; test: Effect on mitochondrial respiratory chain in Wistar rat heart mitochondria assessed as state 3 respiratory rate using palmitoyl-L-carnitine and malate as substrate at 5 ng/mL; summary of the method: as §1
Rattus norvegicus [29] = species: Rattus norvegicus; test: Effect on mitochondrial respiratory chain in Wistar rat heart mitochondria assessed as ratio of respiratory rate in presence of ADP and cytochrome C to respiratory rate in presence of ADP using pyruvate and malate as substrate (reference value: 1.6+/-0.2); summary of the method: as §1
Rattus norvegicus [30] = species: Rattus norvegicus; test: Effect on mitochondrial respiratory chain in rat heart mitochondria assessed as stimulation of state 2 respiration rate 4.9 ng/mL
Rattus norvegicus [31] = species: Rattus norvegicus; test: Effect on mitochondrial respiratory chain in Wistar rat heart mitochondria assessed as state 3 respiratory rate using succinate and amytal sodium as substrate at 5 ng/mL; summary of the method: as §1
Rattus norvegicus [32] = species: Rattus norvegicus; test: Antioxidant activity in Wistar rat heart mitochondria assessed as reduction in H2O2 production at 5 ng/mL by Amplex red based fluorimetric analysis; design: scale not given: the % may be the effect or the level left; summary of the method: as §2
Rattus norvegicus [33] = species: Rattus norvegicus; test: Effect on mitochondrial respiratory chain in Wistar rat heart mitochondria assessed as increase in state 2 respiratory rate per mg protein using succinate and amytal sodium as substrate at 1.6 ng/mL; summary of the method: as §1
Rattus norvegicus [34] = species: Rattus norvegicus; test: Effect on mitochondrial respiratory chain in Wistar rat heart mitochondria assessed as respiratory control index using palmitoyl-L-carnitine and malate as substrate (reference value: 5.2+/-0.4); summary of the method: as §1
Rattus norvegicus [35] = species: Rattus norvegicus; test: Effect on mitochondrial respiratory chain in Wistar rat heart mitochondria assessed as increase in state 2 respiratory rate using palmitoyl-L-carnitine and malate as substrate at 5 ng/mL; summary of the method: as §1
Rattus norvegicus [36] = species: Rattus norvegicus; test: Effect on mitochondrial respiratory chain in Wistar rat heart mitochondria assessed as respiratory rate per mg protein using succinate and amytal sodium as substrate in presence of ADP (reference value: 606+/-108 nmol/min); summary of the method: as §1
Rattus norvegicus [37] = species: Rattus norvegicus; test: Effect on mitochondrial respiratory chain in Wistar rat heart mitochondria assessed as increase in state 2 respiration rate using pyruvate and malate as substrate at 50 to 200 ng/mL; summary of the method: as §1
Rattus norvegicus [38] = species: Rattus norvegicus; test: Effect on mitochondrial respiratory chain in Wistar rat heart mitochondria assessed as state 2 respiratory rate using palmitoyl-L-carnitine and malate as substrate at 1.6 ng/mL; summary of the method: as §1
Rattus norvegicus [39] = species: Rattus norvegicus; test: Effect on mitochondrial respiratory chain in Wistar rat heart mitochondria assessed as state 3 respiratory rate using pyruvate and malate as substrate at 5 ng/mL; summary of the method: as §1
[40] = (§3) Effect on mitochondrial respiratory chain in Wistar rat heart mitochondria assessed as increase in state 2 respiratory rate using pyruvate and malate as substrate; summary of the method: as §1
Rattus norvegicus [41] = species: Rattus norvegicus; test: as §3; summary of the method: as §1

C[C@H]1[C@H](C)CC[C@]2(C(=O)O)CC[C@]3(C)C(=CC[C@@H]4[C@@]5(C)CC[C@H](O)C(C)(C)[C@@H]5CC[C@]43C)[C@H]12 [URSOLIC ACID] gave an Activity (Rattus norvegicus [1]) of 11%, a Ratio (Rattus norvegicus [2]) of 1.2 and an Activity (Rattus norvegicus [3]) of 26%. For the same compound, the Ratio (Rattus norvegicus [4]) was 1.5, the Activity (Rattus norvegicus [5]) was 70 nmol/min and the Activity (Rattus norvegicus [6]) was 403 nmol/min. For the same compound, the Activity (Rattus norvegicus [7]) was 299 nmol/min, the Activity (Rattus norvegicus [8]) was 61 nmol/min and the Activity (Rattus norvegicus [9]) was 70%. For the same compound, the Activity (Rattus norvegicus [10]) was 11%, the Activity (Rattus norvegicus [11]) was 45% and the Activity (Rattus norvegicus [12]) was “inactive”. It also gave a Ratio (Rattus norvegicus [13]) of 4.8, an Activity (Rattus norvegicus [14]) of 11% and an Activity (Rattus norvegicus [15]) of 92 nmol/min. For the same compound, the Activity (Rattus norvegicus [16]) was 28%, the Activity (Rattus norvegicus [17]) was 82 nmol/min and the Activity (Rattus norvegicus [18]) was 78 nmol/min. For the same compound, the Activity (Rattus norvegicus [19]) was 374 nmol/min, the Activity (Rattus norvegicus [20]) was 49.5% and the Activity (Rattus norvegicus [21]) was 279 nmol/min. For the same compound, the Activity (Rattus norvegicus [22]) was 11%, the Activity (Rattus norvegicus [23]) was 15% and the Ratio (Rattus norvegicus [24]) was 2. For the same compound, the Activity (Rattus norvegicus [25]) was “inactive”, the Activity (Rattus norvegicus [26]) was 10% and the Activity (Rattus norvegicus [27]) was 238 nmol/min. For the same compound, the Activity (Rattus norvegicus [28]) was “inactive”, the Ratio (Rattus norvegicus [29]) was 1.5 and the Activity (Rattus norvegicus [30]) was 11%. For the same compound, the Activity (Rattus norvegicus [31]) was “inactive”, the Activity (Rattus norvegicus [32]) was 55.6% and the Activity (Rattus norvegicus [33]) was 17%. For the same compound, the Ratio (Rattus norvegicus [34]) was 4.4, the Activity (Rattus norvegicus [35]) was 10% and the Activity (Rattus norvegicus [36]) was 599 nmol/min. For the same compound, the Activity (Rattus norvegicus [37]) was 40%, the Activity (Rattus norvegicus [38]) was 90 nmol/min and the Activity (Rattus norvegicus [39]) was “inactive”. The EC50 [40] was 4.1 ng/mL (≈ 8.98 nM) and the Activity (Rattus norvegicus [41]) was “Dose-dependent effect”.
